Consider eight molecules from ChEMBL document CHEMBL1759952, “Synthesis and anticancer activities of some novel 2-(benzo[d]thiazol-2-yl)-8-substituted-2H-pyrazolo[4,3-c]quinolin-3(5H)-ones” (Eur J Med Chem, 2011).

≈ marks a conversion by molar mass, not a printed value. A value given as a limit tells only on which side of the number the result lay.

One data set deals with MDA-MB-435. As to the kind of experiment: Cytotoxicity against human MDA-MB-435 cells for 72 hrs by MTT assay. It counts as functional, cell-based. Conditions: MDA-MB-435, 72 h. The gist of the method: (§1)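 Cells kept in RPMI 1640 with 10% fetal bovine serum, 2 mM glutamine, 100 U/mL penicillin and streptomycin, at 37 °C under 5% CO₂. Compounds were dissolved in DMSO and diluted with water to 1 mg/mL, then incubated with cells for 72 h. Growth was read by MTT, with doxorubicin as positive control. IC₅₀ is the concentration giving 50% growth inhibition, in triplicate.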
In general terms: Formazan colour is commonly taken as a measure of viable cells.

A short description of data set [1]: Toxicity against mouse erythrocytes assessed as hemolysis after 30 mins by spectrometric analysis. The data set is classed as cell-based, Erythrocyte. The method, boiled down:
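Used a 2% mouse erythrocyte suspension in 0.85% NaCl with 10 mM CaCl₂. Compounds (DMSO stock diluted in water) were tested across a graded range, 30 min at room temperature, then centrifuged. Released hemoglobin in the supernatant was read at 540 nm. DMSO was the negative control and 1% Triton X-100 the positive control. EC₅₀ = effective concentration.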

Another data set concerns SF-295. Description: Cytotoxicity against human SF295 cells for 72 hrs by MTT assay. It counts as functional, cell-based. As to conditions: SF-295, 72 h. The gist of the method:
as §1

The test system of a further data set is HL-60. Description: Cytotoxicity against human HL60 cells for 72 hrs by MTT assay. The data set is classed as functional, cell-based. Conditions: HL-60, 72 h. The gist of the method:
as §1

In another data set the test system is HCT-8. Description: Cytotoxicity against human HCT8 cells for 72 hrs by MTT assay. As to conditions: HCT-8, 72 h. The data set is classed as functional, cell-based. The gist of the method:
as §1

Turning to `O=c1c2c[nH]c3ccc(F)cc3c-2nn1-c1nc2ccccc2s1`, the IC50 with MDA-MB-435, in the data set with SF-295, in the data set on HL-60 and with HCT-8 was greater than 5 µg/mL each time. Moreover, the EC50 at 30 min in data set [1] is greater than 250 µg/mL.

As for `Cc1ccc2[nH]cc3c(=O)n(-c4nc5ccccc5s4)nc-3c2c1`, the IC50 with MDA-MB-435 is 2.3 µg/mL (≈ 6.92 µM); with SF-295, 4.5 µg/mL (≈ 13.5 µM); in the data set with HL-60 it was greater than 5 µg/mL; in the data set on HCT-8, 4.1 µg/mL (≈ 12.3 µM). Further, the EC50 at 30 min in data set [1] was greater than 250 µg/mL.

Regarding `O=c1c2c[nH]c3ccc(Br)cc3c-2nn1-c1nc2ccccc2s1`, the IC50 in the data set on MDA-MB-435 is 1.6 µg/mL (≈ 4.03 µM); with SF-295 it was 4.1 µg/mL (≈ 10.3 µM); in the data set with HL-60, 3 µg/mL (≈ 7.55 µM); with HCT-8 it was greater than 5 µg/mL. Besides, the EC50 at 30 min in data set [1] is greater than 250 µg/mL.

Turning to `COc1ccc2[nH]cc3c(=O)n(-c4nc5ccccc5s4)nc-3c2c1`, the half-inhibitory concentration (IC50) in the data set with MDA-MB-435, in the data set with SF-295, with HL-60 and with HCT-8 was greater than 5 µg/mL each time. The EC50 at 30 min in data set [1] was greater than 250 µg/mL.

`O=c1c2c[nH]c3ccc(Cl)cc3c-2nn1-c1nc2ccccc2s1`: the IC50 in the data set on MDA-MB-435, in the data set on SF-295, in the data set with HL-60 and with HCT-8 was greater than 5 µg/mL each time. For the same molecule, in data set [1], the EC50 at 30 min is greater than 250 µg/mL.

As for `O=c1c2c[nH]c3ccccc3c-2nn1-c1nc2ccccc2s1`, the IC50 in the data set on MDA-MB-435, with SF-295, with HL-60 and in the data set with HCT-8 was greater than 5 µg/mL each time. In addition, the EC50 at 30 min in data set [1] was greater than 250 µg/mL.

For `O=c1c2c[nH]c3ccc([N+](=O)[O-])cc3c-2nn1-c1nc2ccccc2s1`, the IC50 with MDA-MB-435, in the data set with SF-295, in the data set with HL-60 and with HCT-8 was greater than 5 µg/mL throughout. The half-maximal effective concentration (EC50) at 30 min in data set [1] is greater than 250 µg/mL.

On to `COc1cccc2c1C(=O)c1c(O)c3c(c(O)c1C2=O)C[C@@](O)(C(=O)CO)C[C@@H]3O[C@H]1C[C@H](N)[C@H](O)[C@H](C)O1` [DOXORUBICIN], for which the IC50 in the data set on MDA-MB-435 was found to be 0.69 µg/mL (≈ 1.27 µM); with HL-60, 0.03 µg/mL (≈ 0.0552 µM); with HCT-8, 0.06 µg/mL (≈ 0.11 µM).

Usually IC50 stands for the concentration that inhibits the measured activity by half. Usually EC50 stands for the midpoint of the concentration-response curve.
